Assay results: ChEMBL document CHEMBL1926596, “Synthesis and antimalarial evaluation of novel isocryptolepine derivatives” (Bioorg Med Chem, 2011)
Counter-ions that a name gives are not always drawn.

Tests used:
Plasmodium falciparum [1] = assay: Antimalarial activity against chloroquine-resistant Plasmodium falciparum W2mef infected in human erythrocytes assessed as inhibition of [3H]hypoxanthine incorporation after 48 hrs by beta liquid scintillation counting method; assay type: functional, organism-based
Method in brief: (§1)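 Hydrochloride salts, from DMSO/water stocks (final DMSO <0.05%), added in triplicate to parasites cultured in RPMI 1640 HEPES with L-glutamine, gentamicin, hypoxanthine and 10% pooled human plasma at 37 °C under 3–9% oxygen. Radiolabel was added, then 48 h incubation, freeze-thaw, filtermat harvest and scintillation counting. Uninfected and infected drug-free controls were included. IC50 came from nonlinear regression of log-dose–response curves, with at least 3 separate runs.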

Plasmodium falciparum [2] = assay: Antimalarial activity against chloroquine-sensitive Plasmodium falciparum 3D7 infected in human erythrocytes assessed as inhibition of [3H]hypoxanthine incorporation after 48 hrs by beta liquid scintillation counting method; assay type: functional, organism-based; method in brief: as §1
[3] = Selectivity index, ratio of IC50 for mouse 3T3 cells to IC50 for chloroquine-resistant Plasmodium falciparum W2mef; assay type: toxicity, cell-based, NIH3T3; settings: read-out: Ratio IC50
Method in brief: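 The ratio uses the W2mef antiplasmodial IC50 and the IC50 in 3T3 mouse embryonic fibroblasts. Cells were seeded 24 h earlier at 7500/well on 1% gelatine, 37 °C, 5% CO2. Serial dilutions were added in quadruplicate with a vehicle control for 48 h. MTT (1 mg/mL, 60 min, 37 °C) was solubilised in DMSO and read at 595 nm. IC50 came from nonlinear regression after DMSO correction, with at least 3 runs.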

NIH3T3 = assay: Cytotoxicity against mouse 3T3 cells after 48 hrs by MTT assay; assay type: cell-based; settings: NIH3T3, 48 h
Method in brief: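 Cells seeded at 7500 per well on 1% gelatine-coated plates 24 h before testing (37 °C, 5% CO2, humidified). Test agents given as hydrochloride salts in DMSO/water stocks, diluted in RPMI, serially diluted, added in quadruplicate, with vehicle and drug-free controls. After 48 h, MTT (1 mg/mL in RPMI) for 60 min, DMSO solubilisation, absorbance 595 nm. At least three separate runs; IC50 by non-linear regression after DMSO correction.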

Plasmodium falciparum [4] = assay: Antimalarial activity against Plasmodium falciparum K1; assay type: functional, organism-based

`Cn1cc2c3ccccc3nc-2c2ccc(Cl)cc21` gave an IC50 (Plasmodium falciparum [1]) of 316 nM, an IC50 (Plasmodium falciparum [2]) of 130 nM and a selectivity ratio [3] of 7.3. The IC50 (NIH3T3) was 2260 nM.
`Cc1ccc2c3cn(C)c4ccccc4c-3nc2c1` gave an IC50 (Plasmodium falciparum [1]) of 760 nM, an IC50 (Plasmodium falciparum [2]) of 448 nM and a selectivity ratio [3] of 2.7. It also gave an IC50 (NIH3T3) of 2070 nM.
`Cn1cc2c3cc(Br)ccc3nc-2c2ccccc21` showed an IC50 (Plasmodium falciparum [1]) of 184 nM, an IC50 (Plasmodium falciparum [2]) of 85 nM and a selectivity ratio [3] of 11. For the same molecule, the IC50 (NIH3T3) was 1970 nM.
With `Cn1cc2c3cc(Br)ccc3nc-2c2cc(Cl)ccc21` the IC50 (Plasmodium falciparum [1]) was 85 nM, the IC50 (Plasmodium falciparum [2]) was 57 nM and the selectivity ratio [3] was 106. For the same molecule, the IC50 (NIH3T3) was 9000 nM.
Molecule `Cn1cc2c3cc(Br)ccc3nc-2c2cc(Br)ccc21` has an IC50 (Plasmodium falciparum [1]) of 112 nM, an IC50 (Plasmodium falciparum [2]) of 127 nM and a selectivity ratio [3] of 23. For the same molecule, the IC50 (NIH3T3) was 2580 nM.
With `Cn1cc2c3cc(Br)ccc3nc-2c2ccc(Cl)cc21` the IC50 (Plasmodium falciparum [1]) was 100 nM, the IC50 (Plasmodium falciparum [2]) was 50 nM and the selectivity ratio [3] was 26. For the same molecule, the IC50 (NIH3T3) was 2640 nM.
In the case of `Cc1cc2nc3c4ccccc4n(C)cc-3c2cc1Br`, the IC50 (Plasmodium falciparum [1]) is reported as 131 nM, the IC50 (Plasmodium falciparum [2]) is reported as 62 nM and the selectivity ratio [3] is reported as 19. The IC50 (NIH3T3) was 2500 nM.
Molecule `Cn1cc2c3cc(Cl)ccc3nc-2c2ccccc21` has an IC50 (Plasmodium falciparum [1]) of 218 nM, an IC50 (Plasmodium falciparum [2]) of 117 nM and a selectivity ratio [3] of 9.6. The IC50 (NIH3T3) was 2100 nM.
With `Cn1c2c3cc(Br)ccc3nc-2cc2cc(Br)ccc21` the IC50 (Plasmodium falciparum [4]) was 49 nM.
Molecule `CCN(CC)CCCC(C)Nc1ccnc2cc(Cl)ccc12` (centres undefined) [CHLOROQUINE] has an IC50 (NIH3T3) of 72000 nM.
In the case of `Cn1cc2c3ccccc3nc-2c2ccccc21` [ISOCRYPTOLEPINE HYDROCHLORIDE], the IC50 (Plasmodium falciparum [1]) is reported as 1180 nM, the IC50 (Plasmodium falciparum [2]) is reported as 665 nM and the selectivity ratio [3] is reported as 1.9. It also gave an IC50 (NIH3T3) of 2190 nM.
`CCCCN(CCCC)CC(O)c1cc(Cl)cc2c1-c1ccc(Cl)cc1/C2=C/c1ccc(Cl)cc1` (centres undefined) [LUMEFANTRINE] showed an IC50 (Plasmodium falciparum [1]) of 56 nM.
